Assay results: ChEMBL document CHEMBL4354867, “Validation and Characterization of Five Distinct Novel Inhibitors of Human Cytomegalovirus” (J Med Chem, 2020)
Active and inactive are the calls of the source. The calls are words filed in the database; no cut-off is given here.

What was measured:
Human betaherpesvirus 5 [1] = test: Antiviral activity against GCV-resistant HCMV Towne infected in human HFF cells assessed as reduction in plaque formation treated with compound following viral infection and incubated for 8 to 10 days by crystal violet staining based assay; format: functional, organism-based; conditions: Human betaherpesvirus 5, strain Towne
Human betaherpesvirus 5 [2] = test: Antiviral activity against HCMV Towne infected in human HFF cells assessed as reduction in plaque formation treated with compound following viral infection and incubated for 8 to 10 days by crystal violet staining based assay; format: functional, organism-based; conditions: Human betaherpesvirus 5, strain Towne
Human alphaherpesvirus 1 = test: Antiviral activity against HSV 1 infected in African green monkey Vero cells assessed as reduction in plaque formation incubated for 36 hrs by crystal violet staining based assay; format: functional, organism-based; conditions: vero
Summary of the method: (§1)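 Plaque reduction in Vero cells: virus adsorbed 60 min, then compound added in a carboxymethylcellulose overlay. Plaques counted after 36 h by crystal violet staining.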

Human gammaherpesvirus 4 = test: Antiviral activity against EBV infected in human AKATA cells assessed as reduction in IgG-induced lytic virus replication measured at 48 hrs post-lytic induction by qRT-PCR analysis; format: functional, organism-based; conditions: human gammaherpesvirus 4, 48 h; read-out: EC50
Human betaherpesvirus 5 [3] = test: Inhibition of viral protein expression in HCMV Towne infected in human HFF cells assessed as reduction in UL44 expression at 3 uM treated with compound for 24 hrs followed by viral infection at MOI of 0.01 PFU/cell measured at 72 hrs post infection by Western blot analysis; format: functional, organism-based; conditions: strain Towne
Summary of the method: (§2)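 HFFs pretreated with compound, then infected with HCMV Towne at MOI 1, 0.1 or 0.01. Viral proteins in cell lysates detected at 72 hpi by SDS-PAGE (8–10%), PVDF transfer and chemiluminescent immunoblot. Images from a representative experiment.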

Human betaherpesvirus 5 [4] = test: Inhibition of viral protein expression in HCMV Towne infected in human HFF cells assessed as reduction in IE1 expression at 3 uM treated with compound for 24 hrs followed by viral infection at MOI of 0.01 PFU/cell measured at 72 hrs post infection by Western blot analysis; format: functional, organism-based; conditions: strain Towne; summary of the method: as §2
Human betaherpesvirus 5 [5] = test: Inhibition of viral protein expression in HCMV Towne infected in human HFF cells assessed as reduction in IE2 expression at 3 uM treated with compound for 24 hrs followed by viral infection at MOI of 1 PFU/cell measured at 72 hrs post infection by Western blot analysis; format: functional, organism-based; conditions: strain Towne; summary of the method: as §2
Human betaherpesvirus 5 [6] = test: Inhibition of viral protein expression in HCMV Towne infected in human HFF cells assessed as reduction in UL84 expression at 3 uM treated with compound following viral infection at MOI of 1 PFU/cell measured at 72 hrs post infection by Western blot analysis; format: functional, organism-based; conditions: strain Towne
Summary of the method: (§3)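 HFFs infected with HCMV Towne (MOI 1), then treated with compound. Lysates taken at 72 hpi, equal protein loaded on 8–10% Tris-glycine SDS-PAGE and transferred to PVDF. Primary antibodies overnight at 4 °C, HRP secondary, chemiluminescent detection; β-actin as loading control.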

Human betaherpesvirus 5 [7] = test: Inhibition of viral protein expression in HCMV Towne infected in human HFF cells assessed as reduction in IE1 expression at 3 uM treated with compound following viral infection at MOI of 1 PFU/cell measured at 72 hrs post infection by Western blot analysis; format: functional, organism-based; conditions: strain Towne; summary of the method: as §3
Human betaherpesvirus 5 [8] = test: Inhibition of viral protein expression in HCMV Towne infected in human HFF cells assessed as reduction in UL44 expression at 3 uM treated with compound for 24 hrs followed by viral infection at MOI of 1 PFU/cell measured at 72 hrs post infection by Western blot analysis; format: functional, organism-based; conditions: strain Towne; summary of the method: as §2
Human betaherpesvirus 5 [9] = test: Inhibition of viral protein expression in HCMV Towne infected in human HFF cells assessed as reduction in pp65 expression at 3 uM treated with compound for 24 hrs followed by viral infection at MOI of 0.01 PFU/cell measured at 72 hrs post infection by Western blot analysis; format: functional, organism-based; conditions: strain Towne; summary of the method: as §2
Human alphaherpesvirus 2 = test: Antiviral activity against HSV 2 infected in African green monkey Vero cells assessed as reduction in plaque formation incubated for 36 hrs by crystal violet staining based assay; format: functional, organism-based; conditions: vero; summary of the method: as §1
Human betaherpesvirus 5 [10] = test: Antiviral activity against HCMV TB40 infected in human HFF cells assessed as reduction in plaque formation treated with compound following viral infection and incubated for 8 to 10 days by crystal violet staining based assay; format: functional, organism-based; conditions: Human betaherpesvirus 5, TB40, HFF
Human betaherpesvirus 5 [11] = test: Antiviral activity against pp28-luciferase expressing HCMV Towne infected in human HFF cells assessed as reduction in viral entry by measuring viral replication at 1 to 10 uM treated with compound for 24 hrs followed by viral infection at MOI of 0.01 to 1 PFU/cell measured at 72 hrs post infection by luciferase reporter gene assay; format: functional, organism-based; conditions: strain Towne
Summary of the method: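 HFFs pretreated 24 h with compound, then infected with pp28-luciferase recombinant Towne HCMV (luciferase under the UL99 late promoter) at MOI 1, 0.1 or 0.01. Luciferase measured in cell lysates after 3 days. Triplicate values, mean ± SD.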

Human betaherpesvirus 5 [12] = test: Inhibition of viral protein expression in HCMV Towne infected in human HFF cells assessed as reduction in UL84 expression at 3 uM treated with compound for 24 hrs followed by viral infection at MOI of 1 PFU/cell measured at 72 hrs post infection by Western blot analysis; format: functional, organism-based; conditions: strain Towne; summary of the method: as §2
[13] = Antiviral activity against Mouse Cytomegalovirus Smith (ATCC VR-1399) infected in mouse MEF cells assessed as reduction in plaque formation measured after 3 days by crystal violet staining based assay; format: functional, cell-based, Murine cytomegalovirus (strain Smith); conditions: mef
Summary of the method: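 Plaque reduction with MCMV Smith in mouse embryonic fibroblasts, with compound in a carboxymethylcellulose overlay. Assay ended at 3 days and plaques counted after crystal violet staining.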

HFF = test: Cytotoxicity against human HFF cells assessed as reduction in cell viability incubated for 72 hrs or 10 days by MTT assay; format: cell-based
Summary of the method: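 MTT assay on uninfected cells exposed to compound for 72 h or 8–10 days, matching the antiviral assay durations. MTT (5 mg/mL stock in PBS) added, then 2–3 h at 37 °C. Formazan absorbance read at 560 nm.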

Human betaherpesvirus 5 [14] = test: Inhibition of viral protein expression in HCMV Towne infected in human HFF cells assessed as reduction in IE2 expression at 3 uM treated with compound following viral infection at MOI of 1 PFU/cell measured at 72 hrs post infection by Western blot analysis; format: functional, organism-based; conditions: strain Towne; summary of the method: as §3
Human betaherpesvirus 5 [15] = test: Antiviral activity againstpp28-luciferase expressing HCMV Towne infected in human HFF cells assessed as reduction in viral replication treated with compound following viral infection at MOI of 1 PFU/cells measured after 3 days in presence of GCV by luciferase reporter gene assay; format: functional, organism-based; conditions: Human betaherpesvirus 5, strain Towne, 72 h
Summary of the method: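 HFFs in 96-well plates were infected with pp28-luciferase Towne HCMV, in which luciferase is driven by the UL99 late promoter, at MOI 1. A dose-response of each drug alone gave its EC₅₀. Combinations started at twice each EC₅₀ in DMEM with 4% FBS, followed by two-fold serial dilutions, and were added after infection. Luciferase was read in cell lysates at 72 hpi. The Bliss ratio is observed over expected inhibition.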

Human betaherpesvirus 5 [16] = test: Antiviral activity against HCMV TB40 infected in human HFF cells assessed as reduction in plaque formation at 1 to 10 uM treated with compound following viral infection at MOI of 100 PFU/ml and measured after 10 days by crystal violet staining based assay; format: functional, organism-based
Human betaherpesvirus 5 [17] = test: Antiviral activity against GCV-resistant HCMV Towne infected in human HFF cells assessed as reduction in plaque formation at 0.1 to 10 uM treated with compound for 24 hrs followed by viral infection at MOI of […] and measured after 10 days by crystal violet staining based assay; format: functional, organism-based; conditions: strain Towne
Summary of the method: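 Overlay of DMEM with 0.5% carboxymethylcellulose and 4% FBS, 37 °C. After 10 days plaques stained with crystal violet and counted. Data are mean ± SD of triplicates from a representative experiment.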

SMILES: COc1ccc(Cl)cc1C(=O)Nc1ccc(NC(=O)c2ccco2)cc1
- EC50 (Human betaherpesvirus 5 [1]): 250 nM
- EC50 (Human betaherpesvirus 5 [2]): 550 nM
- EC50 (Human alphaherpesvirus 1): Not Active
- EC50 (Human gammaherpesvirus 4): > 10000 nM
- inhibition (Human betaherpesvirus 5 [3]): Active
- inhibition (Human betaherpesvirus 5 [4]): Active
- inhibition (Human betaherpesvirus 5 [5]): inactive
- inhibition (Human betaherpesvirus 5 [6]): inactive
- inhibition (Human betaherpesvirus 5 [7]): inactive
- inhibition (Human betaherpesvirus 5 [8]): inactive
- inhibition (Human betaherpesvirus 5 [9]): Active
- EC50 (Human alphaherpesvirus 2): Not Active
- EC50 (Human betaherpesvirus 5 [10]): 120 nM
- Activity (Human betaherpesvirus 5 [11]): Active
- inhibition (Human betaherpesvirus 5 [12]): inactive
- EC50 [13]: Not Active
- CC50 (HFF): > 500000 nM
- inhibition (Human betaherpesvirus 5 [14]): inactive
- EC50 (Human betaherpesvirus 5 [15]): 720 nM
- Activity (Human betaherpesvirus 5 [16]): Active
- Activity (Human betaherpesvirus 5 [17]): Active
